Laboratory results: ChEMBL document CHEMBL3817756, “Synthesis and Anti-Influenza Activity of Pyridine, Pyridazine, and Pyrimidine C-Nucleosides as Favipiravir (T-705) Analogues” (J Med Chem, 2016)
Calls of active or inactive are those of the source. No cut-off for these calls is given here.

Key:
MDCK [1] = assay: Prodrug conversion in MDCK cells assessed as ((2R,3S,4R,5S)-5-(2-carbamoyl-3-fluoropyridin-4-yl)-3,4-dihydroxytetrahydrofuran-2-yl)methyl tetrahydrogen triphosphate level per million cells at 50 uM after 24 hrs by LC-MS/Ms analysis; format: ADME, cell-based, Canis lupus familiaris; conditions: dog
A549 [2] = assay: Prodrug conversion in human A549 cells assessed as ((2R,3S,4R,5S)-5-(2-carbamoyl-3-fluoropyridin-4-yl)-3,4-dihydroxytetrahydrofuran-2-yl)methyl dihydrogen phosphate level per million cells at 50 uM after 24 hrs by LC-MS/Ms analysis; format: ADME, cell-based; conditions: a549, 24 h
[3] = Prodrug conversion in NHBE cells assessed as ((2R,3S,4R,5S)-5-(2-carbamoyl-3-fluoropyridin-4-yl)-3,4-dihydroxytetrahydrofuran-2-yl)methyl tetrahydrogen triphosphate level per million cells at 50 uM after 24 hrs by LC-MS/Ms analysis; format: ADME, cell-based; conditions: human
Lung [4] = assay: Prodrug conversion in Balb/c mouse assessed as ((2R,3S,4R,5S)-5-(2-carbamoyl-3-fluoropyridin-4-yl)-3,4-dihydroxytetrahydrofuran-2-yl)methyl dihydrogen phosphate level in lung at 2 mg/kg, iv measured at 0.25 hrs post dose by LC-MS/MS analysis; format: ADME, organism-based; conditions: in vivo
Method in brief: (§1)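 Female Balb/c mice (N = 2), fasted overnight, given the prodrug IV at 2 mg/kg in 10% DMSO/60% PEG400/30% water. Under isoflurane anaesthesia, blood sampled at 0.25 and 2 h post dose. Parent nucleoside measured in blood; monophosphate and triphosphate measured in lung.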

Blood [5] = assay: Prodrug conversion in Balb/c mouse assessed as 4-((2S,3R,4S,5R)-3,4-dihydroxy-5-(hydroxymethyl)tetrahydrofuran-2-yl)-3-fluoropicolinamide level in blood at 2 mg/kg, iv measured at 0.25 hrs post dose by LC-MS/MS analysis; format: ADME, organism-based; conditions: in vivo; method in brief: as §1
[6] = Cytotoxicity against MDCK cells after 10 mins by CellTiter-Glo assay; format: cell-based, Canis lupus familiaris; conditions: dog
Method in brief: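 Uninfected cultures run in parallel with the MDCK neuraminidase antiviral assay. CellTiter-Glo reagent added, 10 min at room temperature, luminescence read.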

Influenza A virus [7] = assay: Antiviral activity against Influenza A virus A/WSN/33(H1N1) infected in NHBE cells; format: functional, organism-based; conditions: A/WSN/1933(H1N1)
Lung [8] = assay: Prodrug conversion in Balb/c mouse assessed as ((2R,3S,4R,5S)-5-(2-carbamoyl-3-fluoropyridin-4-yl)-3,4-dihydroxytetrahydrofuran-2-yl)methyl tetrahydrogen triphosphate level in lung at 2 mg/kg, iv measured at 0.25 hrs post dose by LC-MS/MS analysis; format: ADME, organism-based; conditions: in vivo; method in brief: as §1
Lung [9] = assay: Prodrug conversion in Balb/c mouse assessed as ((2R,3S,4R,5S)-5-(2-carbamoyl-3-fluoropyridin-4-yl)-3,4-dihydroxytetrahydrofuran-2-yl)methyl tetrahydrogen triphosphate level in lung at 2 mg/kg, iv measured at 2 hrs post dose by LC-MS/MS analysis; format: ADME, organism-based; conditions: in vivo, BLD = below limit of detection; method in brief: as §1
Lung [10] = assay: Prodrug conversion in Balb/c mouse assessed as ((2R,3S,4R,5S)-5-(2-carbamoyl-3-fluoropyridin-4-yl)-3,4-dihydroxytetrahydrofuran-2-yl)methyl dihydrogen phosphate level in lung at 2 mg/kg, iv measured at 2 hrs post dose by LC-MS/MS analysis; format: ADME, organism-based; conditions: in vivo; method in brief: as §1
MDCK [11] = assay: Prodrug conversion in MDCK cells assessed as ((2R,3S,4R,5S)-5-(2-carbamoyl-3-fluoropyridin-4-yl)-3,4-dihydroxytetrahydrofuran-2-yl)methyl dihydrogen phosphate level per million cells at 50 uM after 24 hrs by LC-MS/Ms analysis; format: ADME, cell-based, Canis lupus familiaris; conditions: dog
A549 [12] = assay: Prodrug conversion in human A549 cells assessed as ((2R,3S,4R,5S)-5-(2-carbamoyl-3-fluoropyridin-4-yl)-3,4-dihydroxytetrahydrofuran-2-yl)methyl tetrahydrogen triphosphate level per million cells at 50 uM after 24 hrs by LC-MS/Ms analysis; format: ADME, cell-based; conditions: a549, 24 h
Influenza A virus [13] = assay: Antiviral activity against Influenza A virus A/WSN/33(H1N1) infected in MDCK cells assessed as inhibition of neuraminidase activity using 2'-(4-methylumbelliferyl)-alpha-D-N-acetylneuraminic acid substrate pretreated with cells for 24 hrs followed by viral infection measured after 20 hrs by fluorescence assay; format: functional, organism-based; conditions: A/WSN/1933(H1N1)
Method in brief: (§2)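 MDCK cells at 1 × 10^4 cells/well in DMEM with 0.3% FBS, 1% penicillin/streptomycin and 1% DMSO. After 24 h, serially diluted compound was added for a further 24 h. Cells were infected with A/WSN/33 at 250 IU/well for 20 h at 37 °C. Supernatant was replaced with 25 μM MUNANA in 33 mM MES, pH 6.5, for 45 min at 30 °C. Reaction stopped with glycine pH 10.5/25% ethanol; fluorescence read at ex 355/em 460 nm. EC50 averaged over n ≥ 2.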

Blood [14] = assay: Prodrug conversion in Balb/c mouse assessed as 4-((2S,3R,4S,5R)-3,4-dihydroxy-5-(hydroxymethyl)tetrahydrofuran-2-yl)-3-fluoropicolinamide level in blood at 2 mg/kg, iv measured at 2 hrs post dose by LC-MS/MS analysis; format: ADME, organism-based; conditions: in vivo; method in brief: as §1
[15] = Prodrug conversion in NHBE cells assessed as ((2R,3S,4R,5S)-5-(2-carbamoyl-3-fluoropyridin-4-yl)-3,4-dihydroxytetrahydrofuran-2-yl)methyl dihydrogen phosphate level per million cells at 50 uM after 24 hrs by LC-MS/Ms analysis; format: ADME, cell-based; conditions: human
Influenza A virus [16] = assay: Antiviral activity against Influenza A virus A/WSN/33(H1N1) infected in human A549 cells; format: functional, organism-based; conditions: A/WSN/1933(H1N1)
Influenza A virus [17] = assay: Antiviral activity against Influenza A virus infected in MDCK cells; format: functional, organism-based; method in brief: as §2
Tni [18] = assay: (§3) Binding affinity to recombinant Influenza A virus A/chicken/Nanchang/3-120/01(H3N2) RNA polymerase subunit C-terminal TAP/His6-tagged PA/PB1/PB2 expressed in Tni cells assessed as compound incorporation by measuring 10 to 14-mer product formation using 5'-pApG/14-nucleotide RNA with C as nucleotide as primer/template at 100 uM after 30 mins in presence of [alpha-33P]CTP by PAGE analysis; format: cell-based
[19] = Inhibition of HCV NS5B RNA-dependent RNA polymerase assessed as inhibition of [3H]CTP incorporation using HCV 5'-untranslated region RNA template incubated for 2 hrs; design: species or system Hepacivirus hominis
[20] = Inhibition of recombinant human Norovirus GII.4 RNA-dependent RNA polymerase expressed in Escherichia coli assessed as inhibition of [3H]UTP incorporation using HCV 5'-untranslated region RNA template incubated for 2.5 hrs by radiometric assay
[21] = Inhibition of human rhinovirus 16 RNA-dependent RNA polymerase assessed as inhibition of [3H]UTP incorporation using HCV 5'-untranslated region RNA template incubated for 2.5 hrs by radiometric assay; design: species or system rhinovirus A16
Tni [22] = assay: as §3, with “measuring” for “measuring 10 to”, “with U” for “with C”; format: cell-based
A549 [23] = assay: Drug metabolism in human A549 cells assessed as nucleoside triphosphate formation at 50 uM after 24 hrs by LC-MS/Ms analysis; format: ADME, cell-based; conditions: a549, 24 h, BLD = below limit of detection
[24] = Drug metabolism in NHBE cells assessed as ((2R,3S,4R,5S)-5-(2-carbamoyl-3-fluoropyridin-4-yl)-3,4-dihydroxytetrahydrofuran-2-yl)methyl tetrahydrogen triphosphate level per million cells at 50 uM after 24 hrs by LC-MS/Ms analysis; format: ADME, cell-based; conditions: human
[25] = Drug metabolism in NHBE cells assessed as ((2R,3S,4R,5S)-5-(2-carbamoyl-3-fluoropyridin-4-yl)-3,4-dihydroxytetrahydrofuran-2-yl)methyl dihydrogen phosphate level per million cells at 50 uM after 24 hrs by LC-MS/Ms analysis; format: ADME, cell-based; conditions: human
MDCK [26] = assay: Drug metabolism in MDCK cells assessed as ((2R,3S,4R,5S)-5-(2-carbamoyl-3-fluoropyridin-4-yl)-3,4-dihydroxytetrahydrofuran-2-yl)methyl dihydrogen phosphate level per million cells at 50 uM after 24 hrs by LC-MS/Ms analysis; format: ADME, cell-based, Canis lupus familiaris; conditions: dog
A549 [27] = assay: Drug metabolism in human A549 cells assessed as ((2R,3S,4R,5S)-5-(2-carbamoyl-3-fluoropyridin-4-yl)-3,4-dihydroxytetrahydrofuran-2-yl)methyl dihydrogen phosphate level per million cells at 50 uM after 24 hrs by LC-MS/Ms analysis; format: ADME, cell-based; conditions: a549, 24 h
MDCK [28] = assay: Drug metabolism in MDCK cells assessed as ((2R,3S,4R,5S)-5-(2-carbamoyl-3-fluoropyridin-4-yl)-3,4-dihydroxytetrahydrofuran-2-yl)methyl tetrahydrogen triphosphate level per million cells at 50 uM after 24 hrs by LC-MS/Ms analysis; format: ADME, cell-based, Canis lupus familiaris; conditions: dog
A549 [29] = assay: Drug metabolism in human A549 cells assessed as ((2R,3S,4R,5S)-5-(2-carbamoyl-3-fluoropyridin-4-yl)-3,4-dihydroxytetrahydrofuran-2-yl)methyl tetrahydrogen triphosphate level per million cells at 50 uM after 24 hrs by LC-MS/Ms analysis; format: ADME, cell-based; conditions: a549, 24 h

## CC(C)(C)C(=O)OCOP(=O)(OCOC(=O)C(C)(C)C)OC[C@H]1O[C@@H](c2ccnc(C(N)=O)c2F)[C@H](O)[C@@H]1O
MDCK [1]
  Drug metabolism: 179 pmol
A549 [2]
  Drug metabolism: 74 pmol
[3]
  Drug metabolism: 7.22 pmol
Lung [4]
  Drug metabolism: 1764 nM
Blood [5]
  Drug metabolism: 1436 nM
[6]
  CC50 at 10 min: > 400 µM
Influenza A virus [7]
  EC50: 57.5 µM
Lung [8]
  Drug metabolism: < 60 nM
Lung [9]
  Drug metabolism: BLD
Lung [10]
  Drug metabolism: 792 nM
MDCK [11]
  Drug metabolism: 248 pmol
A549 [12]
  Drug metabolism: 5 pmol
Influenza A virus [13]
  EC50: 5.8 µM
Blood [14]
  Drug metabolism: 422 nM
[15]
  Drug metabolism: 113 pmol
Influenza A virus [16]
  EC50: 34.7 µM
Influenza A virus [17]
  EC50: 5.8 µM

## NC(=O)c1nccc([C@@H]2O[C@H](CO)[C@@H](O)[C@H]2O)c1O
[6]
  CC50 at 10 min: 2 µM
Influenza A virus [13]
  EC50: 1.3 µM

## NC(=O)c1nccc([C@@H]2O[C@H](COP(=O)(O)OP(=O)(O)OP(=O)(O)O)[C@@H](O)[C@H]2O)c1F
Tni [18]
  Activity: Active
[19]
  IC50: 5.3 µM
[20]
  IC50: 3.5 µM
[21]
  IC50: 4 µM
Tni [22]
  Activity: Active

## NC(=O)c1nc(F)cn([C@@H]2O[C@H](CO)[C@@H](O)[C@H]2O)c1=O
[6]
  CC50 at 10 min: > 400 µM
Influenza A virus [13]
  EC50: 2.2 µM

## NC(=O)c1nccc([C@@H]2O[C@](F)(CO)[C@@H](O)[C@H]2O)c1F
[6]
  CC50 at 10 min: 185 µM
Influenza A virus [13]
  EC50: 98 µM
A549 [23]
  Drug metabolism: BLD

## C[C@H](NP(=O)(OC[C@H]1O[C@@H](c2ccnc(C(N)=O)c2F)[C@H](O)[C@@H]1O)Oc1ccccc1)C(=O)CC1CCCCC1 (some centres not stated)
MDCK [1]; BLD = below limit of detection
  Drug metabolism: BLD
A549 [2]
  Drug metabolism: 59.5 pmol
[3]; BLD = below limit of detection
  Drug metabolism: BLD
MDCK [11]
  Drug metabolism: 44.7 pmol
A549 [12]; BLD = below limit of detection
  Drug metabolism: BLD
Influenza A virus [13]
  EC50: 129 µM
[15]
  Drug metabolism: 42.6 pmol
Influenza A virus [16]
  EC50: 74.1 µM
Influenza A virus [17]
  EC50: 129 µM

## NC(=O)c1cc([C@@H]2O[C@H](CO)[C@@H](O)[C@H]2O)ccn1
A549 [23]
  Drug metabolism: BLD

## COc1c(C(N)=O)ccnc1[C@@H]1O[C@H](CO)[C@@H](O)[C@H]1O
[6]
  CC50 at 10 min: 207 µM
Influenza A virus [13]
  EC50: 88 µM

## NC(=O)c1nc(F)cnc1O [FAVIPIRAVIR]
[6]
  CC50 at 10 min: > 400 µM
Influenza A virus [13]
  EC50: 2.7 µM

## NC(=O)c1nccc([C@@H]2O[C@H](CO)[C@@H](O)[C@H]2O)c1F
[24]
  Drug metabolism: 21.6 pmol
[25]
  Drug metabolism: 262 pmol
MDCK [26]
  Drug metabolism: 48.5 pmol
A549 [27]
  Drug metabolism: 41 pmol
[6]
  CC50 at 10 min: > 400 µM
Influenza A virus [7]
  EC50: 29.5 µM
MDCK [28]
  Drug metabolism: 192 pmol
A549 [29]
  Drug metabolism: 11.6 pmol
Influenza A virus [13]
  EC50: 1.9 µM
Influenza A virus [16]
  EC50: 52 µM
Influenza A virus [17]
  EC50: 1.9 µM

## NC(=O)c1nccc([C@@H]2O[C@H](CO)[C@@H](O)[C@H]2O)c1Cl
A549 [23]
  Drug metabolism: BLD

## Cn1cc([C@@H]2O[C@H](CO)[C@@H](O)[C@H]2O)c(=O)c(C(N)=O)n1
[6]
  CC50 at 10 min: 291 µM
Influenza A virus [13]
  EC50: 91 µM
A549 [23]
  Drug metabolism: BLD

## C#Cc1c([C@@H]2O[C@H](CO)[C@@H](O)[C@H]2O)ccnc1C(N)=O
[6]
  CC50 at 10 min: 98 µM
Influenza A virus [13]
  EC50: 36 µM

## C=Cc1c([C@@H]2O[C@H](CO)[C@@H](O)[C@H]2O)ccnc1C(N)=O
[6]
  CC50 at 10 min: 152 µM
Influenza A virus [13]
  EC50: 58 µM

## NC(=O)c1nccc([C@@H]2O[C@H](CO)[C@@H](O)[C@H]2F)c1F
[6]
  CC50 at 10 min: 306 µM
Influenza A virus [13]
  EC50: 87 µM

## NC(=O)c1nccc([C@@H]2O[C@H](CO)[C@@H](O)[C@H]2O)n1
[6]
  CC50 at 10 min: > 200 µM
Influenza A virus [13]
  EC50: 8.7 µM
A549 [23]
  Drug metabolism: BLD
